Measurements: ChEMBL document CHEMBL1152768, “4-Benzyloxy-gamma-sultone derivatives: discovery of a novel family of non-nucleoside inhibitors of human cytomegalovirus and varicella zoster virus” (J Med Chem, 2009)
pEC50: −log10 of the molar value.

How the values were obtained:
[1] = Cytotoxicity against human HEL cells assessed as morphological alteration after 3 days; format: cell-based
In short: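 HEL cultures were examined under the microscope. MCC was recorded as the compound concentration causing a microscopically detectable alteration of normal cell morphology.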

Human alphaherpesvirus 3 [2] = assay: Antiviral activity against thymidine kinase deficient Varicella zoster virus 07/1 infected in human HEL cells assessed reduction in viral plaque formation; format: functional, organism-based; conditions: Human alphaherpesvirus 3, HEL
In short: (§1)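 Confluent HEL cell monolayers were inoculated with VZV at 20 PFU per well. Residual virus was removed after 2 h, and compound was added at varying concentrations, in duplicate.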

Human betaherpesvirus 5 [3] = assay: Antiviral activity against HCMV AD169 infected in human HEL cells assessed inhibition of virus-induced cytopathicity after 7 days postinfection; format: functional, organism-based; conditions: Human betaherpesvirus 5, AD169, HEL, 168 h
In short: (§2)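 HEL fibroblasts were infected at 100 PFU. After 2 h, residual virus was removed and medium with test compound was added at several concentrations, in duplicate. Cells were incubated 7 days at 37 °C, fixed with ethanol and stained with Giemsa.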

Human alphaherpesvirus 3 [4] = assay: Antiviral activity against thymidine kinase expressing Varicella zoster virus Oka infected in human HEL cells assessed reduction in viral plaque formation; format: functional, organism-based; conditions: Human alphaherpesvirus 3, Oka; in short: as §1
[5] = Cytotoxicity against human HEL cells assessed as reduction of growth after 3 days; format: cell-based
In short: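 HEL cells were seeded at 5 × 10³ cells/well and grown 24 h before compound was added at different concentrations. After 3 days at 37 °C, cells were counted with a Coulter counter. CC50, the concentration halving growth relative to untreated controls, was read from plots of cell number (% of control) against concentration.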

Human betaherpesvirus 5 [6] = assay: Antiviral activity against HCMV Davis infected in human HEL cells assessed inhibition of virus-induced cytopathicity after 7 days postinfection; format: functional, organism-based; conditions: Human betaherpesvirus 5, Davis, 168 h; in short: as §2

Compound | MCC at 72 h [1] [µM] | pEC50 (Human alphaherpesvirus 3 [2]) | pEC50 (Human betaherpesvirus 5 [3]) | pEC50 (Human alphaherpesvirus 3 [4]) | CC50 at 72 h [5] [µM] | pEC50 (Human betaherpesvirus 5 [6])
CCC1(Cc2ccccc2)OS(=O)(=O)C=C1OC(c1ccccc1)c1ccccc1 (racemic) | ≥ 80 | < 4.10 | < 3.40 | < 4.10 | > 200 | < 3.40
CCC1(Cc2ccccc2)OS(=O)(=O)C=C1OCc1ccc(Cl)c(Cl)c1 (racemic) | ≥ 20 | < 5.49 | 5.19 | < 5.49 | 36.7 | 5.14
CCC1(Cc2ccccc2)OS(=O)(=O)C=C1OC(=O)c1ccccc1 (racemic) | > 400 | < 3.40 | < 3.40 | < 3.40 | > 200 | 3.75
CCC1(Cc2ccccc2)OS(=O)(=O)C=C1NCc1ccccc1 (configuration not stated) | ≥ 80 | 4.49 | < 4.10 | 4.43 | 92 | < 4.10
CCC1(Cc2ccccc2)OS(=O)(=O)C=C1OCc1ccc(C(F)(F)F)cc1 (racemic) | ≥ 16 | 5.17 | 4.92 | 5.11 | 99 | 5.10
CCC1(CC)OS(=O)(=O)C=C1OCc1ccccc1 | > 400 | 3.81 | < 3.40 | 3.76 | 200 | 3.63
CCC1(Cc2ccccc2)OS(=O)(=O)C=C1OS(=O)(=O)c1ccc(C)cc1 (racemic) | 400 | < 4.10 | < 4.10 | < 4.10 | 109 | < 4.10
CC1(Cc2ccccc2)OS(=O)(=O)C=C1OCc1ccccc1 (racemic) | > 400 | < 3.40 | < 3.70 | 3.51 | 68 | < 3.70
CCC1(Cc2ccccc2)OS(=O)(=O)C=C1OCC=C(C)C (racemic) | 400 | 4.28 | < 4.10 | 4.23 | 112 | < 4.10
CCC1(Cc2ccccc2)OS(=O)(=O)C=C1OCc1ccc([N+](=O)[O-])cc1 (racemic) | ≥ 80 | 4.27 | < 3.40 | 4.10 | < 200 | < 4.10
CCC1(Cc2ccccc2)OS(=O)(=O)C=C1OCc1ccc(C(C)(C)C)cc1 (racemic) | ≥ 400 | 5.14 | 4.70 | 5.19 | 200 | ≤ 5.30
CC(C)C1(Cc2ccccc2)OS(=O)(=O)C=C1OCc1ccccc1 (racemic) | ≥ 80 | < 4.80 | < 3.40 | < 4.10 | 200 | < 3.40
CCC1(Cc2ccccc2)OS(=O)(=O)C=C1OC (racemic) | > 400 | 3.55 | < 3.40 | 3.77 | > 200 | < 3.40
CCC1(Cc2ccccc2)OS(=O)(=O)C=C1OCC(=O)OC (racemic) | > 400 | < 3.40 | < 3.40 | < 3.40 | > 200 | < 3.40
CCC1(Cc2ccccc2)OS(=O)(=O)C=C1OCc1ccc(C)cc1 (racemic) | ≥ 16 | 5.23 | 5.14 | 5.19 | 41.5 | 5.23
CCC1(Cc2ccccc2)OS(=O)(=O)C=C1OCc1ccc(Br)cc1 (racemic) | 80 | 5.20 | 5.00 | 5.08 | 171 | 5.22
CCC1(Cc2ccccc2)OS(=O)(=O)C=C1OCc1cccc(Cl)c1 (racemic) | ≥ 20 | 5.17 | < 4.80 | 5.14 | 50 | 5.10
CCCC1(Cc2ccccc2)OS(=O)(=O)C=C1OCc1ccccc1 (racemic) | ≥ 400 | < 3.40 | < 3.40 | < 4.10 | 200 | < 3.40
CC(C)CC1(Cc2ccccc2)OS(=O)(=O)C=C1OCc1ccccc1 (racemic) | ≥ 80 | < 4.10 | < 3.40 | < 4.10 | 102 | < 3.40
CCC1(Cc2ccccc2)OS(=O)(=O)C=C1OCCCCc1ccccc1 (racemic) | ≥ 20 | < 4.70 | < 5.49 | 5.21 | 99 | 5.11
O=S1(=O)C=C(OCc2ccccc2)C2(CCc3ccccc3C2)O1 (racemic) | ≥ 80 | < 4.80 | < 3.40 | 4.10 | 131 | < 4.10
CCC1(Cc2ccccc2)OS(=O)(=O)C=C1OCCCc1ccccc1 (racemic) | ≥ 20 | 5.19 | 5.05 | < 5.49 | 133 | 5.06
CCC1(Cc2ccccc2)OS(=O)(=O)C=C1OCC#N (racemic) | > 400 | 3.70 | < 4.10 | 3.70 | > 200 | 3.63
CCC1(Cc2ccccc2)OS(=O)(=O)CC1=O (configuration not stated) | > 100 | 4.98 | < 3.40 | 5.00 | 200 | 3.40
CCC1(Cc2ccccc2)OS(=O)(=O)C=C1OCCCCCCc1ccccc1 (racemic) | ≥ 20 | 5.08 | > 5.49 | 5.06 | < 200 | 5.19
CC1(C(c2ccccc2)c2ccccc2)OS(=O)(=O)C=C1OCc1ccccc1 (racemic) | ≥ 400 | < 4.10 | < 4.10 | < 4.10 | 200 | < 3.40
O=c1[nH]c(=O)n([C@H]2C[C@H](O)[C@@H](CO)O2)cc1/C=C/Br [BRIVUDINE] | > 150 | 3.85 | – | 7.82 | 600 | –
C=CCOC1=CS(=O)(=O)OC1(CC)Cc1ccccc1 (racemic) | 80 | < 4.80 | < 3.40 | < 4.80 | > 200 | < 3.40
CCC1(Cc2ccccc2)OS(=O)(=O)C=C1OCC1CCCCC1 (racemic) | ≥ 200 | 5.15 | < 3.70 | 4.70 | > 200 | < 3.70
